Screens: PubChem, several laboratories
DAGLB inh – DAGLB lipase inhibitors, primary screen, biochemical, fluorescence, HTS; Diacylglycerol lipase-beta (Homo sapiens), Q8NCG7; HEK293T DAGLB membrane lysate, EnzChek fluorogenic substrate; inhibition, % at 5.17 µM; actives 0.059% (n = 340,000); in the data active = inhibition above about 34%;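 note: 0% = enzyme with vehicle and 100% = wells lacking enzyme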
Target sequence (Q8NCG7 whole entry, looked up): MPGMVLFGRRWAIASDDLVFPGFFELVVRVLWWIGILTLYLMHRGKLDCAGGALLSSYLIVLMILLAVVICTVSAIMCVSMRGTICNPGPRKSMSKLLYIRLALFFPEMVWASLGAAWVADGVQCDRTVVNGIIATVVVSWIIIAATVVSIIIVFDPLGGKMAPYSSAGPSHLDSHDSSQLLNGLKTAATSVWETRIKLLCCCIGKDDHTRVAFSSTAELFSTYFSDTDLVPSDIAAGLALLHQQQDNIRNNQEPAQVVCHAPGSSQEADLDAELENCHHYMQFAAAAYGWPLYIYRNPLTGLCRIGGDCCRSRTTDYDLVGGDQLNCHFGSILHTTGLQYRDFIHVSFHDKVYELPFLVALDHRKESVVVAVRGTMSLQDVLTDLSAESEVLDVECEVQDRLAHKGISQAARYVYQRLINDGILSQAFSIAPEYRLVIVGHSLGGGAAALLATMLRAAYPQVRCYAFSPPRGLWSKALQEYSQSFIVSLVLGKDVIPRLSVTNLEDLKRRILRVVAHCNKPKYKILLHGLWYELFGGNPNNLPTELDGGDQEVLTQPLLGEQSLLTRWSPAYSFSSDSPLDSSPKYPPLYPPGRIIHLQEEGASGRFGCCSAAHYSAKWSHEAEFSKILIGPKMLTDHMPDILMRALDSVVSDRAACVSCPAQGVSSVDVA
GRK2 inh – compounds blocking aptamer binding on GRK2 – biochemical, human GRK2, bead flow cytometry, HTS, primary screen. FAM-aptamer displacement from GRK2. actives 0.59% (n = 330,000). inhibition of aptamer binding, % at 10 µM. AID 488847, 2010;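 active = inhibition of aptamer binding above 40%, roughly 3 SD of noise, on plates passing a quality check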;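 note: median bead fluorescence of bound FAM aptamer so fluorescent compounds give negative values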
GPR7 antagonist – GPR7 receptor antagonists, primary screen, cell-based, fluorescence, single concentration | inhibition, % at 4.4 µM | actives 1.1% (n = 290,000) | GPR7-expressing cells, fluorescence antagonist assay | Neuropeptides B/W receptor type 1 (Homo sapiens), P48145 | AID 1861, 2009; in the data active = inhibition above about 16%, passing the limit was not always enough;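 note: cells stimulated with the agonist NPW; 0% = agonist with vehicle and 100% = vehicle without agonist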
DNA FID counter-1 – compounds displacing fluorescent DNA intercalator, primary screen, artefact control for HCV NS3 helicase inhibitor project, biochemical, FID fluorescence; DNA fluorescent intercalator displacement; inhibition, % at 7.9 µM; actives 0.17% (n = 290,000); AID 1845, 2009;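 note: 0% = vehicle and 100% = reference compound; higher means more ethidium bromide displaced from hairpin DNA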
HCV NS3 hel inh – inhibitors of HCV NS3 helicase, primary screen, biochemical, Cy5 molecular beacon fluorescence. Hepatitis C virus NS3 helicase. NS3 helicase DNA unwinding. inhibition, % at 10.9 µM. actives 0.56% (n = 290,000);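 active = inhibition above the mean of all tested compounds plus 3 SD, set per campaign, cut at about 35% in these data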;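 note: 0% = DMSO wells and 100% = thioflavine S control wells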
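Control set: DMSO versus 110 µM thioflavine S; Material: NS3 helicase fragment of HCV; Measured by: Cy5 fluorescence at 0 and 60 min, beacon hairpin quenching; Read-out basis: percent inhibition from t60/t0 fluorescence ratio; Times: reaction time 60 min, 25 °C; Repeats: single replicate; Compound dosing: single dose, 10.9 µM nominal final, DMSO 0.8% final.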
HCV core dimer – inhibitors of HCV core protein dimerization, primary screen, biochemical, TR-FRET, high-throughput. TR-FRET GST/Flag-core106 dimerization, 1536-well. inhibition, % at 5 µM. actives 0.33% (n = 300,000). AID 1899, 2009;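 active = inhibition above the mean of all tested compounds plus 3 SD, set per screening campaign, cut at about 45% in these data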
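Assay system: GST-tagged and Flag-tagged HCV core protein residues 1-106 / Times: compound-protein-antibody incubation 4 h at 22.5 °C / Signal: time-resolved FRET, ex 340 nm, em 617 and 671 nm / Evaluation: % inhibition based on acceptor/donor emission ratio / Benchmarks: wells lacking GST-core106 and wells with excess unlabelled core106 / Repeats: singlicate, one well per compound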
NS3 helicase cf – HCV NS3 helicase inhibitors, retest, confirmation, biochemical, Cy5 molecular beacon fluorescence, triplicate; shares compounds with HCV NS3 hel inh; NS3 helicase DNA unwinding; inhibition, % at 10.9 µM; actives 31% (n = 1,600);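 active = inhibition above the mean of all tested compounds plus 3 SD, cutoff set per campaign, cut at about 36% in these data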
DNA FID counter-2 – compounds displacing fluorescent DNA intercalator, artefact control for HCV NS3 helicase inhibitor project, biochemical, FID fluorescence, triplicate | shares compounds with HCV NS3 hel inh | DNA fluorescent intercalator displacement | inhibition, % at 7.9 µM | actives 4% (n = 1,600) | AID 1945, 2009;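 note: 0% = vehicle and 100% = reference compound; higher means more displacement of ethidium bromide from the DNA hairpin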
Numbers without * were called inactive; / = no result shown. This is a sample that favours compounds with a hit; in the whole collection about 2.2% have one here. Cut-off read from the data, not from the text of the source, unless noted: active = inhibition above about 37%; inactive = the rest.

SMILES | DAGLB inh | GRK2 inh | GPR7 antagonist | DNA FID counter-1 | HCV NS3 hel inh | HCV core dimer | NS3 helicase cf | DNA FID counter-2
COc1ccc(/C(O)=C2/C(=O)C(=O)N(c3ccccn3)C2c2cccc(Cl)c2)cc1 (stereo unspecified) | 2 | 1 | -9 | -38 | 44* | 14 | 44* | -30
COc1cc(OC)cc(C(=O)N[C@H](C(=O)OCC(=O)Nc2ccc(OC)c(OC)c2)C(C)C)c1 | -4 | 2 | 4 | -32 | -7 | -2 | / | /
Cc1c(C(=O)O)sc2nc(/C=C/c3cccc(F)c3)[nH]c(=O)c12 | 2 | 1 | 3 | -17 | 63* | 7 | -12 | 11
Cc1cc(C)c(NC(=O)c2ccc(CNS(=O)(=O)c3cc(C(F)(F)F)ccc3Cl)cc2)c(C)c1 | -3 | 7 | -12 | -23 | 36* | 15 | -4 | -14
O=C(Nc1ccc(Cl)c([N+](=O)[O-])c1)c1ccncc1 | -1 | 1 | -8 | 5 | -8 | 5 | / | /
O=S(=O)(Cc1ccco1)Cc1nc(-c2ccc(Cl)cc2)cs1 | / | 0 | 7 | -19 | 43* | 0 | -14 | -8
COc1cccc(CC2(CO)CCCN(Cc3ccc(C)s3)C2)c1 (stereo unspecified) | -5 | 0 | -4 | 11 | 4 | -2 | / | /
O=C(N/N=C/c1cc(Br)cc([N+](=O)[O-])c1O)c1ccc(NC(=O)c2ccc(F)cc2)cc1 | 17 | 1 | 2 | -20 | 37* | 0 | 8 | -2
O=C(N/N=C/c1cccn1-c1ccc([N+](=O)[O-])cc1)c1cccnc1 | 3 | 0 | -9 | -15 | 65* | 19 | 1 | -3
Oc1ccc(/C=N/N=C(c2ccccc2)c2ccccc2)c(O)c1O | 12 | 2 | -5 | -23 | 52* | 3 | -22 | 21
CCC1Oc2ccc(C)cc2N(CC(=O)N2CCCC2)C1=O (stereo unspecified) | -1 | 0 | -5 | -19 | 14 | -9 | / | /
CC(=O)c1ccc(NC(=O)CN2CCN(S(=O)(=O)c3ccc4c(c3)OCCO4)CC2)cc1 | -2 | / | / | / | / | / | / | /
Cc1cc(C)c2c(n1)SCC(=O)N2CC(=O)Nc1ccccc1Cl | 1 | 0 | -1 | -9 | 19 | 1 | / | /
O=C(O)c1ccc(C(=O)O)c(C(=O)c2ccc(NC(=O)c3ccccc3)cc2)c1 | 1 | 0 | -1 | -1 | -29 | -1 | / | /
CC1=NN(c2ccc(C)c(C)c2)C(=O)/C1=C\C=C\c1ccc([N+](=O)[O-])o1 | 5 | 0 | 4 | -6 | 40* | 63* | 15 | 33
COCCn1c(Cc2ccccc2)nnc1SCc1ccc([N+](=O)[O-])cc1 | -3 | 0 | 16 | -10 | -3 | -3 | / | /
N#CCCN(C(=O)COC(=O)CCNS(=O)(=O)c1ccccc1)c1ccccc1 | -2 | 2 | / | / | / | / | / | /
CC(=O)Nc1sc(NC(=O)c2ccccc2)nc1-c1cccs1 | -3 | 0 | -9 | -1 | -11 | -1 | / | /
CC(=O)c1ccc(N2CCN(c3ccc(C(N)=O)cc3[N+](=O)[O-])CC2)cc1 | 5 | 0 | 3 | -3 | 8 | 11 | / | /
N#Cc1c(NC(=O)c2ccccc2Cl)n(Cc2ccccc2)c2nc3ccccc3nc12 | 8 | 0 | 12 | -5 | 41* | 20 | 38* | 18
COc1cc(C(=O)c2ccccc2C(=O)O)c(OC)c2c1CCCC2 | 1 | / | / | / | / | / | / | /
Cc1ccc(-c2csc3ncnc(SCC(=O)NCC4CCCO4)c23)cc1 (stereo unspecified) | -3 | 0 | / | / | / | / | / | /
COc1ccc(/C=N\NC(=O)c2ccccc2)cc1COc1ccc(F)cc1 | 3 | 2 | 0 | -32 | 46* | 2 | -12 | -35
O=C(NC(=S)NC1CCSC1=O)c1ccc([N+](=O)[O-])cc1 (stereo unspecified) | -1 | 1 | -9 | -5 | 43* | 4 | -17 | 13
CCN(CC)CCN1C(=O)C(=O)/C(=C(/O)c2ccc(S(=O)(=O)N3CCOCC3)cc2)C1c1ccc(C(C)(C)C)cc1 (stereo unspecified) | 0 | 1 | -8 | -26 | 46* | -7 | -6 | -21
